Consider 13 compounds from ChEMBL document CHEMBL1799934, “Irreversible Nek2 kinase inhibitors with cellular activity” (J Med Chem, 2011).

SMILES strings stand for the structures. Substitutions are numbered along the chain they refer to. pIC50: −log10 of the molar value. The source made the active and inactive calls. The rule behind the calls is not given here.

Assay [1] addresses Cyclin-dependent kinase 1/cyclin B1 (Homo sapiens, UniProt P06493). As to the kind of experiment: Inhibition of human Cdk1/cyclinB using histone H1 as a substrate and [gamma-32P]ATP. Type of assay: protein-complex assay.
Assay [2] relates to A549. Kind of assay: Antimitotic activity in monastrol-arrested human A549 cells assessed as cells that exit mitosis arrest at 5 uM after 45 mins by immunofluorescence microscopic analysis. Format: functional.
In assay [3] the target is T1, Serine/threonine-protein kinase Nek2 (Homo sapiens, UniProt P51955).
T1 sequence (P51955 whole entry): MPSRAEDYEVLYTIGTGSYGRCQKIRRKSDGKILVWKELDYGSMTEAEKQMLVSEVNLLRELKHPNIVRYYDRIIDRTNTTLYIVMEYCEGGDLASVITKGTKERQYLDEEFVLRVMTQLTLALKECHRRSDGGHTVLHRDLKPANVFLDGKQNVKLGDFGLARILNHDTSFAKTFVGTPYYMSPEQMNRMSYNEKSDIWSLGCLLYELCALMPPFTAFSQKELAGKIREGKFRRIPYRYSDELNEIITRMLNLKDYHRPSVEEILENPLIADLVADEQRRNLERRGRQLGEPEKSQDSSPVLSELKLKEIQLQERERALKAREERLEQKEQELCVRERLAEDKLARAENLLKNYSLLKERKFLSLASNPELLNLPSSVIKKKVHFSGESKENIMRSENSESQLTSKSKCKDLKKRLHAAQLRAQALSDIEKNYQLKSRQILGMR
Kind of assay: Inhibition of human Nek2 in using [gamma-32P] ATP.

For assay [4], the system named is A549. Kind of assay: Effect on chromosome congression in human A549 cells at 5 uM after 30 mins in presence of Cdk1 inhibitor 19. Type of assay: functional, cell-based.
Assay [5] has as its system A549. Kind of assay: Reduction in total number of mitotic cells in human A549 cells at 5 uM after 30 mins in presence of Cdk1 inhibitor 19. Format: functional, cell-based.
The subject of assay [6] is A549. As to the kind of experiment: Induction of deffect in bipolar spindle assembly in human A549 cells at 5 uM after 30 mins in presence of Cdk1 inhibitor 19. Type of assay: functional, cell-based. The method in brief:
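A549 cells on poly-lysine coverslips grown 24 h, held in late G2 with 5 μM 19 for 20 h, then given 5 μM test compound plus 5 μM 19 for 30 min. Washed twice into compound-free media, then 10 μM MG132 for 1 h. Fixed and immunostained for spindles and chromosomes. Bipolar spindles quantified in >160 cells/condition, mean ± SD of 3 experiments.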

The species entered for assay [7] is Homo sapiens. As to the kind of experiment: Ratio of IC50 for human Nek2 to IC50 for human Cdk1/cyclinB. The method in brief:
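Nek2 (WT kinase domain, 15 nM) pre-incubated with inhibitor for 30 min at room temperature in HEPES pH 7.5, MgCl2, EDTA, BSA with 100 μM ATP and 3% DMSO. β-casein and [γ-32P]ATP were then added for a 30-min reaction. Cdk1/cyclin B (2 nM) was run the same way but with 38 μM ATP and histone H1 as substrate. Phosphorylation was read from nitrocellulose spots. IC50s are means of three determinations.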

In assay [8] the test system is T2, Serine/threonine-protein kinase Nek2 (Homo sapiens), P51955 [C22V].
T2 sequence (whole entry): T1 sequence (P51955 whole entry) with C22V
Kind of assay: Induction of alkylation at Cys22 position of human Nek2 C22V mutant kinase domain amino acid 1-271 at 500 nM by electrospray mass spectrometric analysis. A digest of the protocol: (§1)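 WT or C22V Nek2 kinase domain (50 nM) incubated with 500 nM inhibitor in PBS pH 7.4, 5% DMSO, 5 h at room temperature. Acidified to pH 3 with HCl, then LC-MS on a C18 protein column with acetonitrile/formic acid gradient and ESI detection. Spectra deconvoluted to single masses of protein and adducts.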

Assay [9] addresses Serine/threonine-protein kinase Nek2 (Homo sapiens, UniProt P51955, C22V). Kind of assay: Inhibition of human Nek2 C22V mutant using [gamma-32P] ATP.
Assay [10] concerns the target T3, Serine/threonine-protein kinase Nek2 (Homo sapiens) (UniProt P51955).
T3 sequence (whole entry): T1 sequence (P51955 whole entry)
As to the kind of experiment: Inhibition of human Nek2 at 5 uM using [gamma-32P] ATP.

Assay [11] addresses T3, Serine/threonine-protein kinase Nek2 (Homo sapiens). As to the kind of experiment: Induction of alkylation at Cys22 position of wild type human Nek2 kinase domain amino acid 1-271 at 500 nM by electrospray mass spectrometric analysis. A digest of the protocol: as §1

Chain of Cyclin-dependent kinase 1/cyclin B1 (P06493 whole entry): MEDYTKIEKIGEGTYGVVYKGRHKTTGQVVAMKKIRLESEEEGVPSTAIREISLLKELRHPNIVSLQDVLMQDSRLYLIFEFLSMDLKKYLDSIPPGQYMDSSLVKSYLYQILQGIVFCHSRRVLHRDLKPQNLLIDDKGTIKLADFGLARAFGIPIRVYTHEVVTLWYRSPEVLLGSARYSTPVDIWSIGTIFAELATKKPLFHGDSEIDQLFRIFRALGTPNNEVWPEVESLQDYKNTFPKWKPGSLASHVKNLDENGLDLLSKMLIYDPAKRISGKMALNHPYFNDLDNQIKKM
Chain of Cyclin-dependent kinase 1/cyclin B1 (P14635 whole entry, further chain): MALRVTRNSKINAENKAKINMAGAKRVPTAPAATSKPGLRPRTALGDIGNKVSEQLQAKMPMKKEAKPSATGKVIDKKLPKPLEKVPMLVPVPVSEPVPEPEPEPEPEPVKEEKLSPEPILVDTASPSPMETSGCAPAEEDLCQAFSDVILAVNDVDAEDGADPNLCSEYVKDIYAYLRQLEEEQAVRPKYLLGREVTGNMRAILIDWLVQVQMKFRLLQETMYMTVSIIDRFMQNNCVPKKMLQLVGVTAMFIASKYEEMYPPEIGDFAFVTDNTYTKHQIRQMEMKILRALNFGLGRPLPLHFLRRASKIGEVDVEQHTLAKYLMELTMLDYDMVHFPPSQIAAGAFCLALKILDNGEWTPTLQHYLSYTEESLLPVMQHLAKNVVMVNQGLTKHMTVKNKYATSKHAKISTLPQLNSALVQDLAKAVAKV
Chain of Serine/threonine-protein kinase Nek2 (Homo sapiens, UniProt P51955, C22V) (P51955 whole entry C22V): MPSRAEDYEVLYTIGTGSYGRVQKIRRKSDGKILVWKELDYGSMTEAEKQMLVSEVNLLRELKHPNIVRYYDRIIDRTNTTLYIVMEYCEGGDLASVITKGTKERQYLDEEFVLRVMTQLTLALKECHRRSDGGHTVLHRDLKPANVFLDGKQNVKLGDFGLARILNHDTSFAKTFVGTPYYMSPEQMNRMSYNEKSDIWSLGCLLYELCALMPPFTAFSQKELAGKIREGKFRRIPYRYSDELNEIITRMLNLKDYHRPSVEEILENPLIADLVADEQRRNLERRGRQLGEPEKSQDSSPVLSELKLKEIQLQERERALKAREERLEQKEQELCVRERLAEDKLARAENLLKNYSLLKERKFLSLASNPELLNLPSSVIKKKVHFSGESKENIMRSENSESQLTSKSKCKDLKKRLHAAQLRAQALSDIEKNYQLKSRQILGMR

The term pIC50 denotes the negative decadic logarithm of the IC50, by convention in mol/L. In the case of `Cc1nc[nH]c1/C=C1\C(=O)Nc2ccc(C(=O)CCl)cc21`, the pIC50 in assay [1] was > 9.00; in assay [3], 7.70. In addition, the Activity in assay [2] is on record as 100%.

As to `C#CC(=O)Nc1ccc2c(c1)/C(=C/c1cnc[nH]1)C(=O)N2`, the figures for the pIC50 in [1] and in [3] were > 9.00 and 6.21, respectively. The Activity in assay [2] amounted to 80%.

For `C#CC(=O)Nc1ccc2c(c1)/C(=C/c1[nH]c(CC)nc1C)C(=O)N2`, the result in assay [4], in [5] and in assay [6] was inactive. The pIC50 in assay [1] is < 4.70.

As for `C#CC(=O)Nc1ccc2c(c1)/C(=C/c1[nH]cnc1C)C(=O)N2`, the pIC50 is > 9.00 in assay [1] and 6.41 in [3]. Besides, the Ratio IC50 in assay [7] came out at 400. Moreover, the Activity in [2] is 99%.

What is called inhibition is the drop in the measured response relative to a control, in per cent. As to `C#CC(=O)Nc1ccc2c(c1)/C(=C/c1ccc[nH]1)C(=O)N2`, the result in assay [8] was inactive. The pIC50 is 7.05 in [1], 4.70 in assay [9] and 6.04 in assay [3]. The compound also yielded an inhibition in [10] of 80%. Also, in [11], the outcome was Active. The Activity in [2] is 78%.

Consider `O=C1Nc2ccc(C(=O)CCl)cc2/C1=C/c1cnc[nH]1`, for which the values for the pIC50 in [1] and in assay [3] were > 9.00 and 7.22, respectively. The Activity in assay [2] is reported as 92%.

For `CCc1nc(C)c(/C=C2\C(=O)Nc3ccc(C(C)=O)cc32)[nH]1`, the pIC50 in [1] is 5.44; in [3], < 4.70. Besides, the Activity in assay [2] was found to be 27%.

In the case of `CCc1nc(C)c(/C=C2\C(=O)N(C)c3ccc(C(=O)CCl)cc32)[nH]1.Cl`, the Activity in assay [2] is recorded as 0.9%.

Regarding `O=C1Nc2ccc(C(=O)CCl)cc2/C1=C/c1ccc[nH]1`, the result in assay [8] was inactive. In addition, the pIC50 in [1] was 8.00; in [9], 4.85; in [3], > 8.22. In addition, in assay [10], the inhibition was 80%. Further, the outcome in [11] was Active. Further, the Activity in [2] amounted to 98%.

In the case of `CCc1nc(C)c(/C=C2\C(=O)Nc3ccc(C(=O)CCl)cc32)[nH]1`, the values for the pIC50 in assay [1] and in assay [3] were 5.60 and 6.89, respectively. The Activity in assay [2] is reported as 50%.

Regarding `CC#CC(=O)Nc1ccc2c(c1)/C(=C/c1[nH]c(CC)nc1C)C(=O)N2`, the pIC50 in [1] was < 4.70. Also, the Activity in [2] stood at 33%.

With `C#CC(=O)Nc1ccc2c(c1)/C(=C/c1[nH]c(CC)nc1C)C(=O)N2C`, the pIC50 in [1] and in [3] was < 4.70 each time. For the same compound, the Activity in assay [2] came to 0%.

As to `C=CC(=O)Nc1ccc2c(c1)/C(=C/c1ccc[nH]1)C(=O)N2`, in assay [10], the inhibition result was “inactive”.
